{"source": "ChEMBL document CHEMBL4007452", "about": "“Discovery of an Orally Selective Inhibitor of Signal Transducer and Activator of Transcription 3 Using Advanced Multiple Ligand Simultaneous Docking” (J Med Chem, 2017)", "key": {"[1]": {"target": "T1, Signal transducer and activator of transcription 1-alpha/beta (Homo sapiens) (UniProt P42224)", "T1 sequence (whole entry)": "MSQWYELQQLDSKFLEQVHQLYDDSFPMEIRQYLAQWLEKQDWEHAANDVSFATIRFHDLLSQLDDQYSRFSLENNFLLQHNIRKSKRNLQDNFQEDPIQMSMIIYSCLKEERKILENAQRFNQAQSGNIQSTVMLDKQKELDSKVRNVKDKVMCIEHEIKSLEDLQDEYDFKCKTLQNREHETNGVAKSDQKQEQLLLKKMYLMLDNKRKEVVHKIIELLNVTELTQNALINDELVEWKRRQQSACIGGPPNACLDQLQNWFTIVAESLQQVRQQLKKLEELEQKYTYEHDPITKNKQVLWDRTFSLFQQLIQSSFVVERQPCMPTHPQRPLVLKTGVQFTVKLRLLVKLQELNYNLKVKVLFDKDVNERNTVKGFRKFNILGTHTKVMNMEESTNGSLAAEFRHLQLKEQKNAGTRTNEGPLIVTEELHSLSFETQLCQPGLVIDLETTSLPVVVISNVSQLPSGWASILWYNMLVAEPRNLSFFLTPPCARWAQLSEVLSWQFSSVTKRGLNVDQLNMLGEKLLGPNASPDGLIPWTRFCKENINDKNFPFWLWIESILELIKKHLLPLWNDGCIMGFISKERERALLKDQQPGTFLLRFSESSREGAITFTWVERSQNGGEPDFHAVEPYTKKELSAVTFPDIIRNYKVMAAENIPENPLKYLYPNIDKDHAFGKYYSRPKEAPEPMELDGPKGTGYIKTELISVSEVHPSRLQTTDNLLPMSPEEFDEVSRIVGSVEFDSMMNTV", "assay": "Inhibition of STAT1 in human MDA-MB-231 cells assessed as reduction in IFN-gamma-induced STAT1-STAT1 DNA binding activity at 2.5 to 10 uM preincubated for 2 hrs followed by IFN-gamma stimulation measured after 30 mins by EMSA", "type": "cell-based", "how_it_was_run": "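Serum-starved MDA-MB-231 cells were preincubated with compound, stimulated with IFN-γ 50 ng/mL, and then nuclear extracts were taken for EMSA with biotin-labeled probe.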"}, "[2]": {"target": "T2, Signal transducer and activator of transcription 3 (Homo sapiens, UniProt P40763)", "T2 sequence (P40763 whole entry)": "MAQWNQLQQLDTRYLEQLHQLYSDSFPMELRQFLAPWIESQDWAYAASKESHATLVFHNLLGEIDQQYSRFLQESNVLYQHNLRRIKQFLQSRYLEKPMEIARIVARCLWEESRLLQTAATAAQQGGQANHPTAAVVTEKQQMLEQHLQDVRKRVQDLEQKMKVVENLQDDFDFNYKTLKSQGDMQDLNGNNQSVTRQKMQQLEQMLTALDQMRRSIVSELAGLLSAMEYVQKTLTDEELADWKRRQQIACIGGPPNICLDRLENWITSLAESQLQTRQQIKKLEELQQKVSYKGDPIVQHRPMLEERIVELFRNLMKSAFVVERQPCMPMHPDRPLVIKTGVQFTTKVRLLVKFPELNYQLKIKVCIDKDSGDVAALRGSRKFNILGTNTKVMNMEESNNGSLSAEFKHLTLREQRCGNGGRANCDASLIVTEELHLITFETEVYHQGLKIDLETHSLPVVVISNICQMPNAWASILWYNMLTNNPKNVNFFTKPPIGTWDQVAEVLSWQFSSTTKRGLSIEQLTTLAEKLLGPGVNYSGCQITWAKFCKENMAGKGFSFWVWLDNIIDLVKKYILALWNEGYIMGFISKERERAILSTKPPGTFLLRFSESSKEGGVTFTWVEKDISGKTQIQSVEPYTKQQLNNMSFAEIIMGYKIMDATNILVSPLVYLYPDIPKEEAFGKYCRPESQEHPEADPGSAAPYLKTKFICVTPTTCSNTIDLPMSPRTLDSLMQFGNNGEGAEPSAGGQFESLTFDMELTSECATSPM", "details": "5 uM"}, "[3]": {"system": "CCRF S-180", "assay": "Anticancer activity against […] cells xenografted in BALB/c nude mouse assessed as reduction in tumor weight at 5 mg/kg, po measured after 21 days relative to vehicle control", "type": "functional", "parameters": "scale not given: the % may be the effect or the level left", "how_it_was_run": "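Male mice, 4 weeks old, given s.c. flank S180 mouse sarcoma cells (3 x 10^6). From day 2, 10 mice per group received saline vehicle, oral drug at 5 mg/kg, or i.p. drug at 1 mg/kg, each dissolved in saline. Therapy ran 21 days; tumor weight and body weight were recorded.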"}, "[4]": {"system": "MDA-MB-231", "assay": "Anticancer activity against human MDA-MB-231 cells xenografted in BALB/c nude mouse assessed as reduction in tumor volume at 2.5 mg/kg, po qd administered for 32 days", "type": "functional", "parameters": "scale not given: the % may be the effect or the level left", "how_it_was_run": "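Female athymic BALB/c nude mice, 6 weeks old, bearing s.c. flank MDA-MB-231 xenografts (5 x 10^6 cells). Dosing began at about 100 mm3 tumor volume; 8 mice per group, one tumor each. Drug was given orally in saline, with a saline vehicle control, for 32 days. Caliper L and W measured every other day; volume = 0.5236×L×W².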"}, "[5]": {"system": "Mus musculus", "assay": "Toxicity in BALB/c nude mouse xenografted with […] S180 cells assessed as body weight loss at 5 mg/kg, po after 21 days relative to vehicle control", "type": "organism-based", "details": "in vivo, 504 h"}, "[6]": {"assay": "AUC (0 to infinity) in Sprague-Dawley rat plasma at 10 mg/kg, po measured after 24 hrs by UPLC analysis", "type": "ADME, organism-based", "parameters": "dose 10 mg/kg, route oral, time infinity", "how_it_was_run": "(§1)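 Rat plasma sampled from 2 min to 24 h after a single i.v. (1 mg/kg) or p.o. (10 mg/kg) dose. Parameters were derived from the concentration-time profiles. The bioanalytical method was validated to FDA guidelines for selectivity, linearity, LLOQ, accuracy, precision, recovery, matrix effect and stability.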"}, "[7]": {"system": "Mus musculus", "assay": "Toxicity in BALB/c nude mouse xenografted with human MDA-MB-231 cells assessed as heart damage at 2.5 to 10 mg/kg, po qd administered for 32 days by H&E staining based light microscopy", "type": "organism-based", "details": "in vivo, 768 h", "how_it_was_run": "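6-week-old female athymic SPF BALB/c nude mice received 5 x 10^6 MDA-MB-231 cells s.c. in the flank. Oral treatment began once tumors reached about 100 mm3, with 8 mice per group and a saline vehicle control. […] Treatment lasted 32 days. Heart, liver, spleen, lung and kidney were fixed 48 h in 10% neutral-buffered formaldehyde, paraffin-embedded, cut at 5 µm, H&E-stained and examined by light microscopy.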"}, "[8]": {"assay": "Clearance in Sprague-Dawley rat plasma at 10 mg/kg, po measured after 24 hrs by UPLC analysis", "type": "ADME, organism-based", "how_it_was_run": "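Parameters were derived from the concentration-time profiles. The bioanalytical method was validated to FDA guidelines for selectivity, linearity, LLOQ, accuracy, precision, recovery, matrix effect and stability.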"}, "[9]": {"system": "Rattus norvegicus", "assay": "AUMC (0 to infinity) in Sprague-Dawley rat plasma at 10 mg/kg, po measured after 24 hrs by UPLC analysis", "type": "ADME, organism-based", "details": "in vivo", "how_it_was_run": "as §1"}, "[10]": {"target": "Epidermal growth factor receptor (Homo sapiens) (UniProt P00533)", "sequence (P00533 whole entry)": "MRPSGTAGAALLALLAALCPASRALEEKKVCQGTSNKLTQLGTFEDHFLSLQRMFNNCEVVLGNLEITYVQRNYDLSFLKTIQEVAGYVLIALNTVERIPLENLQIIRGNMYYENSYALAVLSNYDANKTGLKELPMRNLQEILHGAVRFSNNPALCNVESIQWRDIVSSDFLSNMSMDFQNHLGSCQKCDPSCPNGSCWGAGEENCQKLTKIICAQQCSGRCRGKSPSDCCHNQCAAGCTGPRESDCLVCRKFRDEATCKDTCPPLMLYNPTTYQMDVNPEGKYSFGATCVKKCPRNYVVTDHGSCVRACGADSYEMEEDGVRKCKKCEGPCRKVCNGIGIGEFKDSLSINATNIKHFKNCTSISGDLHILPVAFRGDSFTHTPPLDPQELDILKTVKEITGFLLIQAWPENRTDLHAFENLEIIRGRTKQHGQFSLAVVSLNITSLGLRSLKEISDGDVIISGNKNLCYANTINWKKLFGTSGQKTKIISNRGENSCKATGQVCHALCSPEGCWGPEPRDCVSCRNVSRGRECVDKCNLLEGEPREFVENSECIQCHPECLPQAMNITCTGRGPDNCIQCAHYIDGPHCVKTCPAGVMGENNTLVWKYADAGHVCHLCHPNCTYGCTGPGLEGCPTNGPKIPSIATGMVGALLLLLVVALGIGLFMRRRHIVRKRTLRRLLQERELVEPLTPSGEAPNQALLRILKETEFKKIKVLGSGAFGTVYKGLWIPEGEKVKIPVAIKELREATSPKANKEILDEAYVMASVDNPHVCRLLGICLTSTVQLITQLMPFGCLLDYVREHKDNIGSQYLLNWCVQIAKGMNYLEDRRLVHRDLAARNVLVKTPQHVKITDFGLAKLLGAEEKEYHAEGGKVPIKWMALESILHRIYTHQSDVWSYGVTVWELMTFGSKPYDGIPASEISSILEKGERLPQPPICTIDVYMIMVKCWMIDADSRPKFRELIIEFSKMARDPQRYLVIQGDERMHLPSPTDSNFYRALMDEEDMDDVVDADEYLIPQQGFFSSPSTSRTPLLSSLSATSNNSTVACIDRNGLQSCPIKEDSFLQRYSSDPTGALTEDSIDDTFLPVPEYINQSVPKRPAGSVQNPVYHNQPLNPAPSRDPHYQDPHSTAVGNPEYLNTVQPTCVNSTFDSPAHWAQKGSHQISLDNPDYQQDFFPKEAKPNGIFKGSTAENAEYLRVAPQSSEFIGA", "assay": "Inhibition of EGFR in human UW426 cells assessed as reduction in p-Akt level at 1 to 2.5 uM after 24 hrs by immunoblot analysis", "type": "cell-based", "how_it_was_run": "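UW426 cells at 60–80% confluence were treated 24 h at 1-2.5 µM with 10% FBS, against a DMSO control, then immunoblotted.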"}, "[11]": {"system": "Mus musculus", "assay": "Effect on total STAT3 level in BALB/c nude mouse xenografted with human MDA-MB-231 at 2.5 to 10 mg/kg, po qd administered for 32 days by Western blot analysis", "type": "ADME, organism-based", "details": "in vivo, 768 h", "how_it_was_run": "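Whole-cell lysates from MDA-MB-231 xenograft tumors of mice dosed orally at 2.5, 5 or 10 mg/kg were immunoblotted for P-STAT3(Y705), T-STAT3 and GAPDH.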"}, "[12]": {"assay": "Terminal half life in Sprague-Dawley rat plasma at 10 mg/kg, po measured after 24 hrs by UPLC analysis", "type": "ADME, organism-based", "details": "read-out: beta t1/2 (converted)", "how_it_was_run": "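Rats dosed i.v. or p.o. Plasma concentrations followed from 2 min to 24 h after dosing. The bioanalytical method was validated to FDA guidelines for selectivity, linearity, LLOQ, accuracy, precision, recovery, matrix effect and stability.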"}, "[13]": {"assay": "Cmax in Sprague-Dawley rat plasma at 10 mg/kg, po measured after 24 hrs by UPLC analysis", "type": "ADME, organism-based", "parameters": "dose 10 mg/kg, route oral", "how_it_was_run": "as §1"}, "[14]": {"assay": "Antiproliferative activity against human UW426 cells after 24 hrs by MTT assay", "type": "functional, cell-based", "details": "UW426, 24 h", "how_it_was_run": "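Cells were seeded at 3000 per well and incubated 24 h at 37 °C. Compounds were added in triplicate with 10% FBS: 0.1-10 or 0.1-20 µM for cancer lines, 3.125-400 µM for MCF-10A. Viability was read by MTT absorbance at 595 nm, with IC50 fitted from the curves. DMSO stocks were 20 mM.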"}, "[15]": {"target": "T2, Signal transducer and activator of transcription 3", "details": "2.5 to 5 uM"}}, "note": "Activity calls are given as the source filed them. The calls are words filed in the database; no cut-off is given here."}
{"compound": "NS(=O)(=O)c1cccc2c1C(=O)C=C(Nc1ccccc1N1CCNCC1)C2=O", "values": [{"measurement": "inhibition", "setting": "[1]", "value": "inactive"}, {"measurement": "inhibition", "setting": "[2]", "value": "Active"}, {"measurement": "Activity", "setting": "[3]", "value": 72.74, "unit": "%"}, {"measurement": "Activity", "setting": "[4]", "value": 53, "unit": "%"}, {"measurement": "Activity", "setting": "[5]", "value": 1.68, "unit": "%"}, {"measurement": "AUC(0-inf)", "setting": "[6]", "value": 889, "unit": "ng·h/mL"}, {"measurement": "Activity", "setting": "[7]", "value": "Non-Toxic"}, {"measurement": "CL/F", "setting": "[8]", "value": 196, "unit": "mL/min/kg"}, {"measurement": "AUMC", "setting": "[9]", "value": 2002.1, "unit": "hr2.ng/ml"}, {"measurement": "inhibition", "setting": "[10]", "value": "inactive"}, {"measurement": "Activity", "setting": "[11]", "value": "Non-Toxic"}, {"measurement": "half-life", "setting": "[12]", "value": 1.98, "unit": "h"}, {"measurement": "Cmax", "setting": "[13]", "value": 540, "unit": "ng/mL"}, {"measurement": "IC50", "setting": "[14]", "value": 1200, "unit": "nM"}, {"measurement": "inhibition", "setting": "[15]", "value": "Active"}]}
